Experimental data collected from several papers.
Protocols differ between the studies behind these lines.
Target: Tyrosine-protein kinase Lyn (LYN, Homo sapiens, UniProt P07948)

SMILES	read-out	action	technique	concentration	quantity	value
Cc1ccc(Nc2nccc(N(C)c3ccc4c(C)n(C)nc4c3)n2)cc1S(N)(=O)=O	enzyme activity	inhibitor	–	0.5 µM	remaining activity	52.1%
Cc1cc(NC(=O)c2cccc3cc(-c4cccc5[nH]nc(N)c45)ccc23)ccc1F	enzyme activity	inhibitor	–	0.1 µM	activity vs control	88%
Clc1ccc(Nc2nnc(Cc3ccncc3)c3ccccc23)cc1	cell-free assay	–	–	0.5 µM	remaining signal	91.8%
Cn1c2c(c3ccc(Cl)c(Cl)c31)C(C#N)C1(CCOCC1)NC2=O (centres unmarked)	thermal stability	–	DSF	10 µM	ΔTm	-0.2 °C
CNC(=O)c1cc(Oc2ccc(NC(=O)Nc3ccc(Cl)c(C(F)(F)F)c3)cc2)ccn1	enzyme activity	inhibitor	–	10 µM	inhibition	96%
N#CCCc1ccc2c(c1)-c1[nH]c3ccc([N+](=O)[O-])cc3c1CC(=O)N2	cell-free assay	–	–	0.5 µM	remaining signal	23%
CCOC(=O)c1cc2cc(-c3cc(C(=O)NCc4ccc(C(=O)O)cc4)nn3C)ccc2[nH]1	cell-free assay	–	competition with immobilised ligand	0.1 µM	remaining binding	100%
CNCc1ccc(-c2cc(-c3nc(-c4ccc(S(=O)(=O)C(C)C)cc4)cnc3N)on2)cc1	enzyme activity	inhibitor	–	2 µM	inhibition	53%
Cn1nc(C(F)(F)F)cc1-c1cnc(N2CCc3cc(S(=O)(=O)Nc4c(F)cc(Cl)cc4F)cc(N4CCCC4=O)c32)nc1	cell-free assay	–	competition with immobilised ligand	1 µM	remaining binding	100%
C=CC(=O)Nc1cc(Nc2nccc(Nc3cc(Cl)c(F)cc3C(C)(C)O)n2)c(OC)cc1N1CC[C@@H](N(C)C)C1	enzyme activity	inhibitor	–	1 µM	inhibition	44%
N#CC1c2c([nH]c3c(Cl)c(Cl)ccc23)C(=O)NC12CCCCC2 (racemic)	thermal stability	–	DSF	10 µM	ΔTm	0.2 °C
CC(C)(C)c1nc(-c2cccc(NS(=O)(=O)c3c(F)cccc3F)c2F)c(-c2ccnc(N)n2)s1	enzyme activity	inhibitor	radiometric	1 µM	remaining activity	51%
Cn1c2c(c3ccc(Cl)c(Cl)c31)C(C#N)C1(CCN(C(=O)OC(C)(C)C)CC1)NC2=O (racemic)	thermal stability	–	DSF	10 µM	ΔTm	0 °C
CNCc1ccccc1-c1csc([C@H](C)Nc2nc(C)nc3cc(OC)c(OC)cc23)c1	cell-free assay	–	competition with immobilised ligand	1 µM	remaining binding	100%
Cc1sc(C(=O)NC2COC2)cc1-n1cc(NC(=O)Nc2c(F)cccc2Cl)cn1	enzyme activity	inhibitor	–	10 µM	remaining activity	106%
O=C(NC[C@@H]1[C@H]2CN(C(=O)OCc3cc(C(F)(F)F)cc(C(F)(F)F)c3)C[C@@H]12)c1ccc2[nH]nnc2c1	cell-free assay	–	competition with immobilised ligand	1 µM	remaining binding	100%
Cc1ccc(C(=O)Nc2ccc(CN3CCN(C)CC3)c(C(F)(F)F)c2)cc1C#Cc1cnc2cccnn12	enzyme activity	inhibitor	–	23.5 nM	remaining activity	0.65%
